In the library only some 3.6% were active in any assay of this set; here they are far more common.
Beta apoptosis = blocks beta cell apoptosis; INS-1E cytokine-induced death, ATP luminescence, 48 h; percent of positive-control rescue, neutral wells zero; protection from apoptosis, % (test concentration not listed); 300,000 tested, 0.8% active;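 active = Every replicate reaches about 75%, or at least half do and their mean reaches it too, limit read from the data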;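 note: 0% = cytokine-treated negative control wells and 100% = positive control rescue; higher means more ATP so stronger rescue from cytokine killing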
HIF activator = HIF pathway transcriptional activation. U2OS HRE-luciferase reporter, luminescence; normalized: DMSO 0%, desferrioxamine 100%. activation, % at 7.5 µM (by protocol). 300,000 tested, 0.32% active. AID 1910;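 active = mean activation of at least 10% of the iron chelator positive control signal, with at least half of replicates also reaching 10%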
CSC inhib = cancer stem cell inhibition; cancer stem cell-like cells viability, luminescence; inhibition, % at 7.5 µM; 300,000 tested, 1.1% active; AID 2717; in the data active = inhibition above about 75%; tested in HMLE shEcad cells
PfHsp90 yeast 2 = growth inhibition of yeast expressing Plasmodium Hsp90; S. cerevisiae expressing PfHsp90, BacTiter-Glo ATP, 48 h; yeast lacking PDR1 and PDR3 efflux regulators; inhibition, % at 9.4 µM; 310,000 tested, 0.32% active;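 active = every replicate shows inhibition above about 80%, whatever the replicate mean, limit read from the data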;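 note: 0% = DMSO neutral controls and 100% = 20 µM radicicol positive controls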
SKKanGAS inh = inhibitors of SKKanGAS S. pyogenes growth in kanamycin (SK-promoter or general growth effect) | AID 1662 | 300,000 tested, 1.3% active | inhibition, % at 7.5 µM | BacTiter-Glo, 6 h;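 active = mean replicate score, as percent of positive control median, at least 50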;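 note: strain carries kanamycin resistance gene driven by streptokinase promoter and grows in 40 µg/ml kanamycin; loss of luminescence reflects streptokinase promoter inhibition or plain growth inhibition; 0% = median of DMSO wells and 100% = positive control at its reference dose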
T cruzi inh = T. cruzi replication inhibition; T. cruzi beta-gal in NIH3T3, luminescence, 90 h; inhibition, % (test concentration not listed); 300,000 tested, 1.4% active;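 active = mean inhibition across valid replicates above about 55%, limit read from the data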;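 note: signal also drops with host cell toxicity which is not excluded here; 0% = plate median of DMSO wells and 100% = zero luminescence signal; higher percent means less beta-gal luminescence so fewer parasites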
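Incubation – ≥90 h infection period, 3 h prior cell attachment · System – NIH/3T3 fibroblasts plus reporter T. cruzi · Doses – compound pinned at 50 nL/well, DMSO · Read-out basis – percent inhibition of parasite-derived β-gal signal · Signal – luminescent β-galactosidase signal after 60 min lysis · Also added – 5000 T. cruzi trypomastigotes/well · Medium – Low-serum DMEM with 2% FBS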
Active calls of the source: *; . = not tested or not shown.

SMILES | Beta apoptosis | HIF activator | CSC inhib | PfHsp90 yeast 2 | SKKanGAS inh | T cruzi inh
COc1ccc(CNC(=O)CN(Cc2ccccc2)S(=O)(=O)c2ccc(Cl)cc2)cc1 | 9 | 0 | 2 | -43 | 0 | 74*
Cc1ccc2nc(N/C(N)=N/S(=O)(=O)c3ccc([N+](=O)[O-])cc3)nc(C)c2c1 | 5 | 0 | -11 | -20 | 3 | 58*
O=C(CCNC(=O)C1CCN(S(=O)(=O)c2ccccc2)CC1)NCc1ccccc1Cl | -2 | 1 | -13 | -5 | 7 | 13
COc1ccc(OCC(=O)NNC(=S)NC(=O)C2CC2)cc1 | -1 | 0 | . | -24 | 63* | -21
O=C(c1ccco1)N1CCN(Cc2cn[nH]c2-c2cccc3ccccc23)CC1 | -4 | 0 | -21 | -6 | -6 | 12
CSc1ccccc1C(=O)Nc1nc2ccccc2[nH]1 | 6 | 3 | 1 | 9 | -5 | -15
O=Nc1ccc(O)c2ncccc12 | 43 | 8 | 37 | 7 | 4 | 22
COc1cc(/C=C/c2ccc3cccc(O)c3n2)cc(Cl)c1OC | 64 | 5 | 91* | -14 | 107* | 35
NC(=O)CSc1nc2c(sc(=S)n2-c2ccccc2)c(=O)[nH]1 | 0 | 0 | -9 | 22 | -5 | 1
O=C(O)c1cccc2c1Cc1cc([N+](=O)[O-])ccc1-2 | . | . | . | 115* | . | .
Nc1ccccc1Nc1cc(-c2cccc(Cl)c2)nn1-c1ccccc1 | 4 | 0 | 47 | -8 | 10 | 57*
COc1ccccc1NC(=O)Nc1nc(CC(=O)Nc2ccc(OC)c(OC)c2)cs1 | 0 | -33 | -10 | . | 4 | -8
COc1ccc(NC(=S)Nc2ccc(Oc3ccccc3)cc2)cc1 | 3 | 1 | 13 | -11 | 13 | 6
C=CCn1c(C)c(/C=C/c2cc[n+](C)cc2)c2ccccc21 | 97* | 0 | 15 | -7 | -4 | 74*
O=C(Nc1ccc([N+](=O)[O-])cc1)Nc1ccc(Cl)cc1F | 108* | 1 | -6 | 17 | 58* | -8
CCCCCNc1nc(-c2ccccc2)nc(-n2ccnc2)n1 | 5 | -1 | -3 | 2 | -4 | 62*
COC(=O)[C@]1(Cc2ccccc2)N[C@H](CN(C)C(C)=O)[C@@H]2C(=O)N(Cc3ccccc3)C(=O)[C@@H]21 | . | . | . | -13 | . | .
Cc1ccc(OCC(=O)Nc2nc(-c3ccccn3)cs2)c(C)c1 | 4 | 1 | . | 5 | 97* | 12
O=C(Nc1ccc(C(=O)O)cc1)Nc1ccc([N+](=O)[O-])cc1 | . | 1 | -5 | -24 | 10 | 6
Cc1cc(C)c2[nH]c(=O)c(CN(Cc3cccs3)C(=S)NCc3ccco3)cc2c1 | 7 | 2 | 88* | 5 | 11 | 16
CC(C)c1ccc(N=c2c([N+](=O)[O-])nn(-c3ccc4c(c3)OCCO4)n2O)cc1 | 0 | 0 | 23 | 3 | 21 | 53
COc1ccc(-c2sc3ccccc3c2-c2ccc(OCCN3CCCCC3)cc2)cc1 | 103* | . | 139* | 23 | . | .
CCOC(=O)CCS(=O)(=O)c1nc(-c2ccccc2)cc(C(F)(F)F)n1 | 31 | 10* | 100* | 3 | 6 | -56
COc1ccccc1C(=O)C1CCCN(Cc2cn[nH]c2C2CCCCC2)C1 (stereo not drawn) | 4 | 0 | -4 | -12 | 4 | 62*
Nc1ncc2c(n1)-c1cc(Cl)ccc1SC2 | -6 | -1 | -4 | -21 | 3 | 72*
SMILES | Beta apoptosis | HIF activator | CSC inhib | PfHsp90 yeast 2 | SKKanGAS inh | T cruzi inh
CCN1C(=O)/C(=C/c2nc3ccccc3c(=O)n2-c2ccc(C)cc2)c2ccccc21 | -3 | 0 | 33 | -11 | 0 | 74*
CCN1CCCC1CN(Cc1cc2ccc(C)cc2[nH]c1=O)C(=S)Nc1ccc(OC)cc1 (stereo not drawn) | -10 | -36 | -12 | 0 | -8 | 15
COc1cc(OCc2ccccc2)c(C(=O)/C=C/c2ccc3c(c2)OCO3)c(OC)c1OC | -7 | 0 | 37 | -16 | -2 | 44
CC(C)CN(C(=O)c1cc([N+](=O)[O-])cc([N+](=O)[O-])c1)C1CCS(=O)(=O)C1 (stereo not drawn) | -5 | 3 | -2 | . | 3 | 57*
O=C(CSC1=NNC(c2ccccn2)S1)Nc1ccc(C(F)(F)F)cc1 (stereo not drawn) | 9 | 25* | 93* | 2 | 48 | 18
CCOC(=O)c1cnc(-n2nc(C)cc2C)nc1NC(C)c1ccccc1 (stereo not drawn) | 88* | 0 | . | . | 107* | 60*
O=C(/C=C/c1ccccc1)Nc1cccc(C(=O)NCCCCc2ccccc2)c1 | . | . | . | -26 | . | .
O=C(COC(=O)c1cccc(O)c1)Nc1ccc(S(=O)(=O)N2CCOCC2)cc1 | -1 | . | . | 15 | . | .
C=CCC[C@H](Cc1ccc(F)cc1)C(=O)OC[C@@H](Cc1c[nH]c2ccccc12)NC(=O)[C@H](CC=C)CC(=O)N(CCO)Cc1ccccc1 | -13 | . | 92* | 16 | . | .
CC(=O)OCC(=O)C1(O)CCC2C3CCC4C(OC(C)=O)C(=O)CCC4(C)C3C(=O)CC21C (stereo not drawn) | . | . | . | -17 | . | .
CCCC1(c2ccccc2)NC(=O)N(CC(=O)Nc2cc(C)ccc2OC)C1=O (stereo not drawn) | 93* | 0 | -19 | -23 | 0 | 16
CCN(CC)c1nc(-c2ccccc2)ncc1S(=O)(=O)c1ccc(C)cc1 | 0 | -1 | 44 | -3 | 15 | 58*
CC[C@]12C(=O)N(C)C[C@H]([C@@H]3C(=O)N(C)C(=O)[C@@H]31)N2C(=O)c1ccc(C)cc1 | . | . | . | -6 | . | .
COc1cccc(CN(Cc2ccco2)C(c2ccc(F)cc2)c2nnnn2C(C)(C)C)c1 (stereo not drawn) | 15 | 0 | 65 | -13 | -1 | 34
O=C(O)c1ccc(Cn2ccc3ccccc32)o1 | . | 1 | -16 | -2 | 15 | -12
Cc1ccc(-n2c(C)cc(/C=N/NC(N)=S)c2C)cc1 | 8 | 1 | -8 | -30 | -4 | 65*
COc1ccc(-n2nc(C)c3c(=O)c4c([nH]c32)CCCC4)cc1 | 1 | -1 | 1 | -13 | 5 | 62*
CC1(c2cc([N+](=O)[O-])cc([N+](=O)[O-])c2)CC(C)(C)N(C(=O)c2ccccc2)c2ccccc21 (stereo not drawn) | 21 | -1 | 22 | . | 9 | 67*
CC(Nc1n[nH]c(=O)[nH]c1=O)C(=O)N/N=C/c1cccs1 (stereo not drawn) | . | 0 | -12 | 7 | 3 | -17
CC1C(=NO)C(C)C(c2ccccc2)NC1c1ccccc1 (stereo not drawn) | 2 | -1 | 2 | . | -1 | -1
C#CC[N+]1(CC#Cc2cccc(C)c2)CCCCC1 | 4 | 2 | -5 | 10 | -9 | 6
Cc1cccc(Nc2ncnc(N)c2[N+](=O)[O-])n1 | -4 | 0 | 0 | -8 | -3 | -13

High-throughput results as filed in PubChem BioAssay.
